Converted amounts (≈) assume the structure as drawn.
Legend:
[1] = Intrinsic clearance in rat liver microsomes assessed per mg of protein; assay type: ADME; details: read-out: CLH
Method in brief: (§1)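 Compound incubated with liver microsomes (human for line 2, rat for line 3) and its concentration followed at up to 8 successive time points. Intrinsic pseudo-first-order decay rate constant (Clint) taken from linear regression of those concentrations and normalised to microsomal protein. Upper and lower bounds are 95% confidence levels from the regression.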

[2] = Lipophilicity, Log P of the compound; assay type: physicochemical; details: octanol/water
[3] = Aqueous solubility of the compound at pH 6.5; assay type: physicochemical
[4] = Intrinsic clearance in human liver microsomes assessed per mg of protein; assay type: ADME; details: read-out: CLH; method in brief: as §1

FC(F)(F)CCc1c[nH]c2ccccc12
microsomal CLint [1]: 290 µL/min/mg | logP [2]: 3.1 | solubility [3]: 30 µM (≈ 6.4 µg/mL) | microsomal CLint [4]: 410 µL/min/mg

FCC(F)CCc1c[nH]c2ccccc12 (stereo unspecified)
microsomal CLint [1]: 492 µL/min/mg | logP [2]: 2.8 | solubility [3]: 277 µM (≈ 58 µg/mL) | microsomal CLint [4]: 245 µL/min/mg

C[C@@H](F)[C@H](F)Cc1c[nH]c2ccccc12 (racemic)
logP [2]: 2.8

FC[C@H](F)[C@H](F)Cc1c[nH]c2ccccc12 (racemic)
logP [2]: 2.7

CCCc1c[nH]c2ccccc12
microsomal CLint [1]: 182 µL/min/mg | logP [2]: 3.3 | solubility [3]: 200 µM (≈ 31.8 µg/mL) | microsomal CLint [4]: 513 µL/min/mg

CCC(F)(F)Cc1c[nH]c2ccccc12
microsomal CLint [1]: 644 µL/min/mg | logP [2]: 3.1 | solubility [3]: 182 µM (≈ 38.1 µg/mL) | microsomal CLint [4]: 271 µL/min/mg

CC(F)(F)CCc1c[nH]c2ccccc12
microsomal CLint [1]: 584 µL/min/mg | logP [2]: 3 | solubility [3]: 115 µM (≈ 24.1 µg/mL) | microsomal CLint [4]: 321 µL/min/mg

FC(F)CCc1c[nH]c2ccccc12
microsomal CLint [1]: 294 µL/min/mg | logP [2]: 2.9 | microsomal CLint [4]: 372 µL/min/mg

FC[C@@H](F)[C@H](F)Cc1c[nH]c2ccccc12 (racemic)
logP [2]: 2.7

C[C@H](F)[C@H](F)Cc1c[nH]c2ccccc12 (racemic)
logP [2]: 2.8

FCC(F)Cc1c[nH]c2ccccc12 (stereo unspecified)
microsomal CLint [1]: 142 µL/min/mg | logP [2]: 2.5 | solubility [3]: > 1720 µM | microsomal CLint [4]: 212 µL/min/mg

CC(F)(F)Cc1c[nH]c2ccccc12
microsomal CLint [1]: 226 µL/min/mg | logP [2]: 2.8 | solubility [3]: 820 µM (≈ 160 µg/mL) | microsomal CLint [4]: 508 µL/min/mg

FCCCc1c[nH]c2ccccc12
logP [2]: 2.8

— ChEMBL document CHEMBL3632616, “Fluorination Patterning: A Study of Structural Motifs That Impact Physicochemical Properties of Relevance to Drug Discovery” (J Med Chem, 2015)
